Experimental data published in ChEMBL document CHEMBL1138321, “Asymmetric synthesis of conformationally constrained fingolimod analogues--discovery of an orally active sphingosine 1-phosphate receptor type-1 agonist and receptor type-3 antagonist” (J Med Chem, 2007).
The source made the active and inactive calls. The calls are words filed in the database; no cut-off is given here.

Key:
[1] = biological target: Sphingosine 1-phosphate receptor 3 (Homo sapiens) (UniProt Q99500); test: Agonist activity at human S1P3 receptor expressed in CHOK1 cells; assay type: functional, cell-based; conditions: CHO-K1
Outline: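 Human S1P3 with N-terminal HA tag, stably expressed in a FACS-isolated clonal CHO K1 line. Confluent monolayers were washed and loaded with a calcium-sensitive fluorescent dye, and calcium transients were monitored on compound addition. Eight-point concentration-effect curves were run in triplicate and presented as SEM.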

[2] = biological target: Sphingosine 1-phosphate receptor 3 (Homo sapiens) (UniProt Q99500); test: Antagonist activity at human S1P3 receptor expressed in CHOK1 cells assessed as effect on calcium mobilization; assay type: functional, cell-based; conditions: CHO-K1
Outline: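 Calcium mobilization in a FACS-isolated clonal CHO K1 line stably expressing HA-tagged human S1P3, loaded with a calcium-sensitive dye. Concentration-effect curves for the agonist were run with and without 1 μM test phosphate. There were eight points in triplicate (SEM), and three independent experiments.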

[3] = biological target: T1, Sphingosine kinase 2 (Mus musculus) (UniProt Q9JIA7); test: Substrate activity at mouse Sphk2 expressed in HEK293T cells; conditions: HEK-293T
T1 sequence (whole entry): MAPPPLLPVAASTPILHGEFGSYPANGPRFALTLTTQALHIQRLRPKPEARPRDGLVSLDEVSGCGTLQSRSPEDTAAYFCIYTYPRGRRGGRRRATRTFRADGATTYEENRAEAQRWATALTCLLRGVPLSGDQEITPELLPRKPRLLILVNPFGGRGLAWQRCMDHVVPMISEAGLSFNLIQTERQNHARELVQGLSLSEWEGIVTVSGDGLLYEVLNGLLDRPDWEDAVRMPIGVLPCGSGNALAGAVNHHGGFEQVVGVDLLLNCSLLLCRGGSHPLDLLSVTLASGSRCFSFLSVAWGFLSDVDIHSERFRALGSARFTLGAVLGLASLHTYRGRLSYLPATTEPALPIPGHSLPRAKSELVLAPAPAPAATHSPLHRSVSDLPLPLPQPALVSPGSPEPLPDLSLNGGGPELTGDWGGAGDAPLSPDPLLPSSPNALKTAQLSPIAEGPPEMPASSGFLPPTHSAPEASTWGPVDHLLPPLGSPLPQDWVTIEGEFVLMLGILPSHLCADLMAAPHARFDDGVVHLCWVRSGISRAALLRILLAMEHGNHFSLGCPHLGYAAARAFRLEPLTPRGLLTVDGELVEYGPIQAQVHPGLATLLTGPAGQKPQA

Mus musculus [4] = test: Induction of lymphopenia in C57B1/6J mouse at 1 mg/kg, po after 48 hrs; assay type: functional, organism-based; design: dose 1 mg/kg
Outline: (§1)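 Female C57Bl/6j mice (n=3 per group) received a single oral gavage of 1 mg/kg in 2% hydroxypropyl β-cyclodextrin on day 0. Blood was drawn from the orbital sinus under light anesthesia on the indicated days. Total lymphocytes were counted on a Hemavet 950 blood analyzer.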

Mus musculus [5] = test: Induction of lymphopenia in C57B1/6J mouse at 1 mg/kg, po after 8 days; assay type: functional, organism-based; design: dose 1 mg/kg; outline: as §1
[6] = biological target: T2, Sphingosine 1-phosphate receptor 4 (Homo sapiens) (UniProt O95977); test: Activity at S1P4 receptor
T2 sequence (whole entry): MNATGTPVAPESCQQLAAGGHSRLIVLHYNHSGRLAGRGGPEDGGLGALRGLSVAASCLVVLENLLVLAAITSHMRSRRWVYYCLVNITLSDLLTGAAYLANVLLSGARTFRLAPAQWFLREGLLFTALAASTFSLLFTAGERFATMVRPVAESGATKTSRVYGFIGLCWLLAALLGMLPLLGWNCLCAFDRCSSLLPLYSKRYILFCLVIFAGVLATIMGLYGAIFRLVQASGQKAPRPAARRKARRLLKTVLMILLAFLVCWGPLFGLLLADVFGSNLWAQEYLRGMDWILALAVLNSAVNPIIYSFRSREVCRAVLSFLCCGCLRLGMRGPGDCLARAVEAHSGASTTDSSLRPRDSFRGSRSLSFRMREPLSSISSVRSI

[7] = biological target: Sphingosine 1-phosphate receptor 2 (Homo sapiens) (UniProt O95136); test: Activity at S1P2 receptor
Sequence of Sphingosine 1-phosphate receptor 2 (Homo sapiens) (O95136 whole entry): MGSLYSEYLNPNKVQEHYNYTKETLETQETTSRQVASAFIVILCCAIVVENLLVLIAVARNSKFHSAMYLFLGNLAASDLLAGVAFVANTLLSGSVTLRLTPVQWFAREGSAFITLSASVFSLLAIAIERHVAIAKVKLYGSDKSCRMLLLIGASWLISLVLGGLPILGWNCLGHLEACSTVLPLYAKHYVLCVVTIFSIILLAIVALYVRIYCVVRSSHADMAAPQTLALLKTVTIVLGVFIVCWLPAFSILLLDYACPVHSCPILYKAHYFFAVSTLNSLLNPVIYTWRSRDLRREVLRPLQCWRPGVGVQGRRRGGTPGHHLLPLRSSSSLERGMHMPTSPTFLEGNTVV

Sequence of Sphingosine 1-phosphate receptor 3 (Homo sapiens) (Q99500 whole entry): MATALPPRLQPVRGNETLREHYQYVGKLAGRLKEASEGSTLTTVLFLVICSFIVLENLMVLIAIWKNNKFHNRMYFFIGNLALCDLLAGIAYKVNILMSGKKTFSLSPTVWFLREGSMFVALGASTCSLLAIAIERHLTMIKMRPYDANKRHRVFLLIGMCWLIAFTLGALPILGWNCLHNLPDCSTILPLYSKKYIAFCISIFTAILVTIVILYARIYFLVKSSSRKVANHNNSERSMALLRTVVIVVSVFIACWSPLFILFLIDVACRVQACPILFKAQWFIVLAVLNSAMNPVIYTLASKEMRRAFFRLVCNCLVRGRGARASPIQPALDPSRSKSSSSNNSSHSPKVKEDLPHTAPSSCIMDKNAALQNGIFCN

Row | Activity [1] | Activity [2] | Activity [3] | Compound | other results
1 | inactive | inactive | – | CCCCCCCCc1ccc([C@@H]2CC[C@](N)(COP(=O)(O)O)C2)cc1 | –
2 | – | – | inactive | CCCCCCCCc1ccc([C@H]2CC[C@@](N)(CO)C2)cc1 | –
3 | inactive | Active | – | CCCCCCCCc1ccc([C@H]2CC[C@@](N)(COP(=O)(O)O)C2)cc1 | –
4 | – | – | Active | CCCCCCCCc1ccc([C@H]2CC[C@](N)(CO)C2)cc1 | Activity (Mus musculus [4]): Active
5 | – | – | Active | CCCCCCCCc1ccc([C@@H]2CC[C@](N)(CO)C2)cc1 | Activity (Mus musculus [4]): Active; Activity (Mus musculus [5]): Active
6 | inactive | Active | – | CCCCCCCCc1ccc([C@H]2CC[C@](N)(COP(=O)(O)O)C2)cc1 | –
7 | – | – | – | CCCCCCCCc1ccc(C2CCC(N)(COP(=O)(O)O)C2)cc1 (configuration not stated) | Activity [6]: Active; Activity [7]: inactive
8 | inactive | Active | – | CCCCCCCCc1ccc([C@@H]2CC[C@@](N)(COP(=O)(O)O)C2)cc1 | –
9 | – | – | inactive | CCCCCCCCc1ccc([C@@H]2CC[C@@](N)(CO)C2)cc1 | –
